ChEMBL document CHEMBL1124666, “Novel linked antiviral and antitumor agents related to netropsin and distamycin: synthesis and biological evaluation” (1989)
In brackets after ≈: the same amount, converted by molar mass.

Legend:
[1] = system: Vaccinia virus; assay: Minimum cytotoxic concentration against vaccinia virus embryonic skin muscle cell cultures; type: functional; conditions: Orthopoxvirus vaccinia
[2] = system: P388; assay: Inhibitory effect on the proliferation of murine leukemia (P388) cells; type: functional; conditions: Mus musculus, read-out: ID50 (the source's name)
[3] = system: Human alphaherpesvirus 1; assay: Minimum inhibitory concentration against Herpes simplex virus 1(KOS); type: functional
[4] = Inhibitory effect on the proliferation of human T-lymphoblast (Molt/4F ) cells; type: functional; conditions: read-out: ID50 (the source's name)
[5] = system: Vesicular stomatitis virus; assay: Minimum inhibitory concentration against Vesicular stomatitis virus; type: functional
[6] = system: Vaccinia virus; assay: Minimum cytotoxic concentration against vaccinia virus in primary rabbit kidney cell cultures; type: functional; conditions: Orthopoxvirus vaccinia
[7] = system: L1210; assay: Inhibitory effect on the proliferation of murine leukemia (L1210 ) cells; type: functional; conditions: Mus musculus, read-out: ID50 (the source's name)
[8] = system: FM3A; assay: Inhibitory effect on the proliferation of murine mammary carcinoma (FM3A ) cells; type: functional; conditions: Mus musculus, read-out: ID50 (the source's name)
[9] = system: Vaccinia virus; assay: Minimum inhibitory concentration against Vaccinia virus; type: functional; conditions: Orthopoxvirus vaccinia
[10] = system: Vaccinia virus; assay: Minimum inhibitory concentration against vaccinia virus in Vero cell cultures of experiment 2; type: functional; conditions: Orthopoxvirus vaccinia
[11] = system: Calf thymus DNA; assay: Relative binding constant to calf thymus DNA; type: nucleic-acid assay; conditions: Bos taurus
How it was run: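 Ethidium displacement: Tris-EDTA buffer pH 8 with 1.3 μM ethidium bromide and calf thymus DNA (1.35 μM final); drug aliquots added, fluorescence read after a few minutes' equilibration (excitation 525 nm, emission 600 nm). Drug level giving 50% fluorescence decrease converted to relative binding constant taking ethidium binding constant as 10^7 M-1.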

[12] = Inhibition of Moloney Murine Leukemia Associated Reverse Transcriptase; type: functional, Mus musculus
[13] = system: Vaccinia virus; assay: Minimum cytotoxic concentration against vaccinia virus in Vero cell cultures; type: functional; conditions: Orthopoxvirus vaccinia
[14] = system: Vaccinia virus; assay: (§1) Minimum inhibitory concentration against vaccinia virus in primary rabbit kidney cell cultures of experiment 2; type: functional; conditions: Orthopoxvirus vaccinia
[15] = system: Vaccinia virus; assay: Minimum cytotoxic concentration against vaccinia virus in HeLa cell cultures; type: functional; conditions: Orthopoxvirus vaccinia
[16] = system: Vaccinia virus; assay: Minimum inhibitory concentration against vaccinia virus in Vero cell cultures of experiment 1; type: functional; conditions: Orthopoxvirus vaccinia
[17] = system: Human alphaherpesvirus 2; assay: Minimum inhibitory concentration against Herpes simplex virus 2(G); type: functional
[18] = system: Vaccinia virus; assay: Minimum inhibitory concentration against vaccinia virus in primary rabbit kidney cell cultures of experiment 1; type: functional; conditions: Orthopoxvirus vaccinia
[19] = system: Raji; assay: Inhibitory effect on the proliferation of human B lymphoblast (Raji ) cells; type: functional; conditions: read-out: ID50 (the source's name)
[20] = system: Vaccinia virus; assay: as §1; type: functional, Orthopoxvirus vaccinia; conditions: Orthopoxvirus vaccinia; read-out: MIC
[21] = system: Vaccinia virus; assay: Minimum inhibitory concentration against vaccinia virus embryonic skin muscle cell cultures; type: functional; conditions: Orthopoxvirus vaccinia
[22] = Minimum cytotoxic concentration in primary rabbit kidney (PRK) cell cultures; type: functional, Oryctolagus cuniculus

SMILES	MCC [1] [µg/mL]	IC50 [2] [µg/mL]	MIC [3] [µg/mL]	MIC [5] [µg/mL]	MCC [6] [µg/mL]	IC50 [7] [µg/mL]	IC50 [8] [µg/mL]	MIC [9] [µg/mL]	MIC [10] [µg/mL]	Binding constant [11] [M⁻¹]	ID50 [12] [µg/mL]	MCC [13] [µg/mL]	MIC [14] [µg/mL]	MCC [15] [µg/mL]	MIC [16] [µg/mL]	MIC [17] [µg/mL]	MIC [18] [µg/mL]	MIC [20] [µg/mL]	MIC [21] [µg/mL]	MCC [22] [µg/mL]	further results
Cl.Cl.Cn1cc(NC(=O)c2cc(NC(=O)CCCCCC(=O)Nc3cc(C(=O)Nc4cc(C(=O)NCCC(=N)N)n(C)c4)n(C)c3)cn2C)cc1C(=O)NCCC(=N)N	200	4.4	150	> 200	> 200	> 100	> 100	2	20	1.2e+07	72.5	> 200	7	> 200	20	70	7	20	0.7	400	IC50 [4]: 5.74 µg/mL; IC50 [19]: 11.1 µg/mL
Cn1cc(NC(=O)c2cc(NC(=O)CNC(=N)N)cn2C)cc1C(=O)NCCC(=N)N										1.9e+07											
Cn1cc(NC(=O)c2cc(NC(=O)CCC(=O)Nc3cc(C(=O)Nc4cc(C(=O)NCCC(=N)N)n(C)c4)n(C)c3)cn2C)cc1C(=O)NCCC(=N)N										7.2e+07											
Cl.Cl.Cn1cc(NC(=O)c2cc(NC(=O)CCCCCCCCC(=O)Nc3cc(C(=O)Nc4cc(C(=O)NCCC(=N)N)n(C)c4)n(C)c3)cn2C)cc1C(=O)NCCC(=N)N	> 100	0.98	> 10	> 10	> 40	4.21	22.1	0.7	> 40	1.7e+07	20.9	> 40	2	100	20	> 10	2	20	0.2	>40	IC50 [4]: 2.97 µg/mL; IC50 [19]: 3.24 µg/mL
Nc1nccc2c1ncn2[C@@H]1C[C@H](CO)[C@@H](O)[C@H]1O [3-DEAZAARISTEROMYCIN A]	> 400		> 400	0.7 (≈ 2.65 µM)	> 400			2 (≈ 7.57 µM)	0.2 (≈ 0.757 µM)			> 200	2 (≈ 7.57 µM)	> 400	0.2 (≈ 0.757 µM)	300 (≈ 1140 µM)	2 (≈ 7.57 µM)	0.7 (≈ 2.65 µM)	2 (≈ 7.57 µM)	>400	
O=C(O)C1=CC(=C(c2ccc(O)c(C(=O)O)c2)c2ccc(O)c(C(=O)O)c2)C=CC1=O [AURINTRICARBOXYLIC ACID]											1.42 (≈ 3.36 µM)										
Cl.Cl.Cn1cc(NC(=O)c2cc(NC(=O)c3cc(NC(=O)CCC(=O)Nc4cc(C(=O)Nc5cc(C(=O)Nc6cc(C(=O)NCCC(=N)N)n(C)c6)n(C)c5)n(C)c4)cn3C)cn2C)cc1C(=O)NCCC(=N)N	> 4	> 20			> 4	> 100	4.29		> 4		>400	> 4	> 4	> 20	> 4		> 4	> 10	> 4		IC50 [4]: 2.85 µg/mL; IC50 [19]: 41.4 µg/mL
Cl.Cl.Cn1cc(NC(=O)c2cc(NC(=O)CCCCCCC(=O)Nc3cc(C(=O)Nc4cc(C(=O)NCCC(=N)N)n(C)c4)n(C)c3)cn2C)cc1C(=O)NCCC(=N)N	> 200	0.7	> 10	> 10	> 40	3.34	3.15	0.2	7	2.5e+07	21.3	> 40	2	> 200	7	> 10	0.7	2	0.07	>10	IC50 [4]: 1.74 µg/mL; IC50 [19]: 2.14 µg/mL
NC(=O)c1ncn([C@@H]2O[C@H](CO)[C@@H](O)[C@H]2O)n1 [RIBAVIRIN]	> 400		> 400	> 400	> 400			20 (≈ 81.9 µM)	20 (≈ 81.9 µM)			> 400	7 (≈ 28.7 µM)	> 400	7 (≈ 28.7 µM)	300 (≈ 1230 µM)	20 (≈ 81.9 µM)	20 (≈ 81.9 µM)	70 (≈ 287 µM)	>400	
Cl.Cl.Cn1cc(NC(=O)c2cc(NC(=O)CCCC(=O)Nc3cc(C(=O)Nc4cc(C(=O)NCCC(=N)N)n(C)c4)n(C)c3)cn2C)cc1C(=O)NCCC(=N)N	400	6.4	> 200	> 200	> 200	> 100	> 100	7	150	1.8e+07	39.9	> 400	20	> 400	70	200	20	40	7	>200	IC50 [4]: > 100 µg/mL; IC50 [19]: > 100 µg/mL
Cl.Cl.Cn1cc(NC(=O)c2cc(NC(=O)CC(=O)Nc3cc(C(=O)Nc4cc(C(=O)NCCC(=N)N)n(C)c4)n(C)c3)cn2C)cc1C(=O)NCCC(=N)N	> 40	0.91	> 4	> 10	40	28.5	5.87	0.2	2	3.6e+07	39	> 40	2	> 40	2	> 4	2	2	0.2	>10	IC50 [4]: 2.85 µg/mL; IC50 [19]: 3.39 µg/mL
Cn1cc(NC(=O)c2cc(NC(=O)c3cc(NC=O)cn3C)cn2C)cc1C(=O)NCCC(=N)N [STALLIMYCIN]		> 20				27 (≈ 56.1 µM)	31 (≈ 64.4 µM)			8e+06											IC50 [19]: 24 µg/mL (≈ 49.8 µM)
Nc1ncnc2c1ccn2[C@@H]1O[C@H](CO)[C@@H](O)[C@H]1O [TUBERCIDIN]	> 0.1		> 0.4	0.2 (≈ 0.751 µM)	> 0.4			> 0.1	0.02 (≈ 0.0751 µM)			> 0.4	0.2 (≈ 0.751 µM)	> 1	0.02 (≈ 0.0751 µM)	> 0.4	> 0.1	0.2 (≈ 0.751 µM)	0.07 (≈ 0.263 µM)	>1	
